In the assay the test system is Ach15909. In words: HPLC of salidroside formed. In kind it is biochemical, Astilbe chinensis. The note with it: 2 mM UDP-glucose, 0.05-2.0 mM tyrosol, 50 mM PB pH 8.0, 37 °C, 30 min. In a few lines:
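Recombinant A. chinensis UGT was expressed in E. coli Rosetta 2 (DE3), Ni-NTA purified with an imidazole gradient, exchanged into PBS pH 7.4, and quantified by BCA. Reactions were started by adding protein and quenched for C18 HPLC (0.1% formic acid water/acetonitrile gradient, 275 nm). Salidroside was quantified against an external standard curve, in triplicate, with kinetic parameters from non-linear fitting.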

Data on one compound can be found in paper PMC12018814 (Plant Biotechnology Journal, 2025).

One may read the Km as the substrate concentration at which the rate is half of its maximum. Turning to `OCCc1ccc(O)cc1` [compound 1, tyrosol], the Km worked out at 740 ± 200 µM.
